Reference: ChEMBL document CHEMBL1126099, “Synthesis and biological characterization of alpha-(4-fluorophenyl)-4-(5-fluoro-2-pyrimidinyl)-1-piperazinebutanol and analogues as potential atypical antipsychotic agents” (J Med Chem, 1992)

Columns and labels:
[1] = biological target: T1, Adrenergic receptor alpha-1 (Rattus norvegicus, UniProt P15823+P23944+P43140); assay: Inhibition of [3H]WB-4101 binding to rat cortical Alpha-1 adrenergic receptor in vitro; format: protein assay
T1 sequence (P15823 whole entry): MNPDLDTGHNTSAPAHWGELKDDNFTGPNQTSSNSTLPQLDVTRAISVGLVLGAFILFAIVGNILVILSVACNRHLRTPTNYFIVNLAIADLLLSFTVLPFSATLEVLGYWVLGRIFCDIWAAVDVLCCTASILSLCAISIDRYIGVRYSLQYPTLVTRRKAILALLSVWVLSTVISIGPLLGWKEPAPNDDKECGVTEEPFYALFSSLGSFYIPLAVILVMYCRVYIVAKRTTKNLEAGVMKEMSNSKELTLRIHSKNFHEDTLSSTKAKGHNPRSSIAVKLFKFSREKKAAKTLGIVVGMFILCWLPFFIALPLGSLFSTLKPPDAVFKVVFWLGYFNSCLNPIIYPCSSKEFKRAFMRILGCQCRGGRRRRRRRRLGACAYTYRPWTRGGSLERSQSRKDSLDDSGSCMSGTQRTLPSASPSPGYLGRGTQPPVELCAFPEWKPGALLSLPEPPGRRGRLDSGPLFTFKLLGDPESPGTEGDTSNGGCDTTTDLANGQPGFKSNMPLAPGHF
T1 sequence (P23944 whole entry): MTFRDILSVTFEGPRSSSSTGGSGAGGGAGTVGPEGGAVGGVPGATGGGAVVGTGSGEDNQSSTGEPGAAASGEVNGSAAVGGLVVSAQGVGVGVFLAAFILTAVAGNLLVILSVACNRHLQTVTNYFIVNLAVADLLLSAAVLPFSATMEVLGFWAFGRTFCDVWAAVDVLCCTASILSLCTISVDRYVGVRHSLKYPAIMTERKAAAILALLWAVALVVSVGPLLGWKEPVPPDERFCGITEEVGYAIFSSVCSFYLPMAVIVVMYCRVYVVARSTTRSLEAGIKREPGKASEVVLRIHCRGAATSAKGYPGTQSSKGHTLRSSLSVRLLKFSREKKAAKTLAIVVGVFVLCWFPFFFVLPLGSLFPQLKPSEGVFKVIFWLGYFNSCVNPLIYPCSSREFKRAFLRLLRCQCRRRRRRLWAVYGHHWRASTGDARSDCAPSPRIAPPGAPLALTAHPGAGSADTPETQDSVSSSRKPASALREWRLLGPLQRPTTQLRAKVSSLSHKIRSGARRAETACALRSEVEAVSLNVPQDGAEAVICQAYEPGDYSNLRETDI
T1 sequence (P43140 whole entry): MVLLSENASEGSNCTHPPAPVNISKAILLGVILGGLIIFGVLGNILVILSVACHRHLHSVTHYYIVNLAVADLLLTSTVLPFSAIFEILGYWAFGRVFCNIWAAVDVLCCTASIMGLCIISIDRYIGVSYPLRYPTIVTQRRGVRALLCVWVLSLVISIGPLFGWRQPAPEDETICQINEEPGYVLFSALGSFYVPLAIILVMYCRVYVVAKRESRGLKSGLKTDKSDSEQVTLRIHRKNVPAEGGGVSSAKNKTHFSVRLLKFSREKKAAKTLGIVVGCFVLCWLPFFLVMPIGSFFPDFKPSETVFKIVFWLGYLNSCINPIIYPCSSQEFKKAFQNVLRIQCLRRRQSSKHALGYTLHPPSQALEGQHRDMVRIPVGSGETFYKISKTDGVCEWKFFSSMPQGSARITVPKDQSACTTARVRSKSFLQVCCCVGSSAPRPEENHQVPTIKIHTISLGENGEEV
Method in brief: (§1)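 Competition binding against tritiated radioligand. Test drug was run at five concentrations in a single experiment, and IC50 (nM) was derived from displacement.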

D(2) dopamine receptor [2] = biological target: T2, D(2) dopamine receptor (Rattus norvegicus, UniProt P61169); assay: In vitro inhibitory against radioligand [3H]spiperone binding to rat striatal Dopamine receptor D2; method in brief: as §1
T2 sequence (P61169 whole entry): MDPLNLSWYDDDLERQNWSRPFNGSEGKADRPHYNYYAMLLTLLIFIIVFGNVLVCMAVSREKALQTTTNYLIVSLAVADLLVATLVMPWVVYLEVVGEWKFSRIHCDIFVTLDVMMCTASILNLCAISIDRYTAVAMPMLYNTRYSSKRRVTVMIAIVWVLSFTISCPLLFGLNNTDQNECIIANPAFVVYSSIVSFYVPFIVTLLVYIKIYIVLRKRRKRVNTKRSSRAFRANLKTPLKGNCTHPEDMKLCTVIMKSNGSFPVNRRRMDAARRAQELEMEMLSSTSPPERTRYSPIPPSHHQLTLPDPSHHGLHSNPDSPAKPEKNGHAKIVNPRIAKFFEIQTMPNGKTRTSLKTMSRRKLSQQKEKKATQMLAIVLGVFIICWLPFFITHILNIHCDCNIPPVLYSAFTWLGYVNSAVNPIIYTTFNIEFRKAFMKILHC

Rattus norvegicus [3] = species: Rattus norvegicus; assay: Effective peroral dose for inhibition of conditioned avoidance response in rats; format: functional; conditions: po
[4] = biological target: T3, Sigma non-opioid intracellular receptor 1 (Rattus norvegicus, UniProt Q9R0C9); assay: Displacement of (+)-[3H]-3-PPP from rat cortical sigma site; method in brief: as §1
T3 sequence (Q9R0C9 whole entry): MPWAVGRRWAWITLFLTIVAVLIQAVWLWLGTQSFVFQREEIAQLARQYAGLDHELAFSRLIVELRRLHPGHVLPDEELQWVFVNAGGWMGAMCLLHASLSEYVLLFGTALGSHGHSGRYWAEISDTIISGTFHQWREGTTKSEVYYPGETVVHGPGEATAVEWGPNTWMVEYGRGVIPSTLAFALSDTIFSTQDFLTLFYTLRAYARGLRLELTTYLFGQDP

Rattus norvegicus [5] = species: Rattus norvegicus; assay: Inhibition of apomorphine-induced stereotypy in rats via peroral route; format: functional
[6] = biological target: T1, Adrenergic receptor alpha-1; assay: Inhibitory concentration against radioligand [3H]-WB- 4101 binding to rat cortical Alpha-1 adrenergic receptor; format: protein assay; method in brief: as §1
Rattus norvegicus [7] = assay: Effective in vivo peroral dose against induction of catalepsy in rats; format: functional
[8] = biological target: T1, Adrenergic receptor alpha-1; assay: In vitro inhibitory concentration against radioligand [3H]WB-4101 binding to rat cortical alpha-1 adrenergic receptor; format: protein assay
[9] = biological target: T3, Sigma non-opioid intracellular receptor 1; assay: Compound was tested in vitro for its ability to displace radioligand (+)-[3H]-3-PPP from rat cortical sigma receptor
Mus musculus [10] = species: Mus musculus; assay: Effective dose for inhibition of norepinephrine induced lethality in mouse; format: functional
Mus musculus [11] = species: Mus musculus; assay: Effective dose for inhibition of physostigmine induced lethality in mouse; format: functional
Rattus norvegicus [12] = assay: Bmax (D2 receptor number) was determined after peroral administration of 15 mg/Kg in rats qd for 29 days; format: functional
Method in brief: (§2)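 Rats dosed orally once daily for 29 days with vehicle or test drug. Striatal D2 receptor number (Bmax, fmol/mg protein) and affinity (KD, pM) were then measured. Values are mean ± SEM for the number of preparations, with significance versus vehicle by Student's t-test (p < 0.05).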

Rattus norvegicus [13] = assay: Bmax (D2 receptor number) was determined after peroral administration of 30 mg/Kg in rats qd for 29 days; format: functional; method in brief: as §2
Rattus norvegicus [14] = species: Rattus norvegicus; assay: Effective dose for ethanol potentiation in rats; format: functional
Rattus norvegicus [15] = species: Rattus norvegicus; assay: Effective dose for inhibition of spontaneous motor activity in rats; format: functional
Rattus norvegicus [16] = species: Rattus norvegicus; assay: Effective dose for motor incoordination in rats was determined by rotarod method; format: functional
Rattus norvegicus [17] = assay: Effect of chronic administration at a peroral dose of 30 mg/Kg qd for 29 days on D2 receptor binding in rat striata; format: functional, organism-based; method in brief: as §2
Rattus norvegicus [18] = assay: Effect of chronic administration at a peroral dose of 15 mg/Kg qd for 29 days on D2 receptor binding in rat striata; format: functional, organism-based; method in brief: as §2
D(2) dopamine receptor [19] = biological target: T2, D(2) dopamine receptor; assay: Inhibitory concentration against radioligand [3H]spiperone binding to rat striatal Dopamine receptor D2
Method in brief: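 [3H]Spiperone displacement at the D2 receptor. Each value comes from a single experiment in which displacement of the tritiated ligand was measured at five concentrations of test drug, and an IC50 in nM was derived from that.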

[20] = Rattus norvegicus, po, read-out: ED50

SMILES | IC50 [1] | IC50 (D(2) dopamine receptor [2]) | ED50 (Rattus norvegicus [3]) | IC50 [4] | ED50 (Rattus norvegicus [5]; [20]) | also measured
Oc1nc(N2CCN(CCCC(O)c3ccc(F)cc3)CC2)ncc1F (stereo unspecified) | > 1 µM | > 1 µM | > 100 mg/kg | > 1 µM | > 100 mg/kg | 
OC(CCCN1CCN(c2ncccn2)CC1)(c1ccc(F)cc1)c1ccc(F)cc1 | 0.4 µM | 0.2 µM | 52.9 mg/kg | > 1 µM | > 50 mg/kg | 
OC(CCCN1CCN(c2ncc(F)cn2)CC1)(c1ccc(F)cc1)c1ccc(F)cc1 | 1.14 µM |  | > 100 mg/kg |  |  | 
CSc1nc(N2CCN(CCCC(O)c3ccc(F)cc3)CC2)ncc1F (stereo unspecified) | 0.305 µM | > 1 µM | > 100 mg/kg | 0.026 µM | > 100 mg/kg | 
O[C@@H](CCCN1CCN(c2ncc(F)cn2)CC1)c1ccc(F)cc1 [BMY-14802] |  |  |  |  |  | IC50 [6]: 0.57 µM; ED50 (Rattus norvegicus [7]): 38.1 mg/kg; ED50 (Rattus norvegicus [5]): 25.4 mg/kg
NC(CCCN1CCN(c2ncc(F)cn2)CC1)c1ccc(F)cc1 (stereo unspecified) | 0.446 µM | > 1 µM | > 100 mg/kg | ~1 µM |  | 
CCC(O)(CCCN1CCN(c2ncccn2)CC1)c1ccc(F)cc1 (stereo unspecified) | 0.23 µM | 0.415 µM | > 100 mg/kg |  | > 100 mg/kg | 
Fc1ccc(/C=C(\CCN2CCN(c3ncc(F)cn3)CC2)c2ccc(F)cc2)cc1 | 0.756 µM | 8.8 µM | > 100 mg/kg | > 1 µM |  | 
Fc1ccc(/C=C(\CCN2CCN(c3ncccn3)CC2)c2ccc(F)cc2)cc1 | 0.375 µM | 1.7 µM | > 100 mg/kg | > 1 µM |  | 
O=C(CCN1CCN(c2ncc(F)cn2)CC1)c1ccc(F)cc1 |  |  | > 100 mg/kg |  | > 100 mg/kg | IC50 [8]: 0.523 µM; IC50 [9]: 0.069 µM
OC(CCCN1CCN(c2ncc(Br)cn2)CC1)c1ccc(F)cc1 (stereo unspecified) | 1.5 µM | > 1 µM | 50 mg/kg | 0.026 µM | > 65 mg/kg | ED50 (Rattus norvegicus [7]; [20]): 108 mg/kg
OC(CCCN1CCN(c2ncc(F)cn2)CC1)c1ccc(F)cc1 (stereo in doubt; 16) [BMY-14802] | 0.52 µM |  |  |  | 33 mg/kg | IC50 [6]: 0.46 µM; ED50 (Mus musculus [10]): > 100 mg/kg; ED50 (Mus musculus [11]): > 100 mg/kg; Bmax (Rattus norvegicus [12]): 233 fmol/mg protein; Bmax (Rattus norvegicus [13]): 212 fmol/mg protein; ED50 (Rattus norvegicus [7]): >100 mg/kg; ED50 (Rattus norvegicus [14]): 20.1 mg/kg; ED50 (Rattus norvegicus [15]): 87.3 mg/kg; ED50 (Rattus norvegicus [16]): 43.5 mg/kg; Kd (Rattus norvegicus [17]): 0.000101 µM; Kd (Rattus norvegicus [18]): 0.000121 µM
O[C@H](CCCN1CCN(c2ncc(F)cn2)CC1)c1ccc(F)cc1 |  |  |  |  | 44 mg/kg | IC50 [6]: 0.61 µM; IC50 (D(2) dopamine receptor [19]): > 1 µM; ED50 (Rattus norvegicus [7]; [20]): 11.4 mg/kg
CSc1nc(N2CCN(CCCC(=O)c3ccc(F)cc3)CC2)ncc1F | 0.095 µM | 0.396 µM | > 100 mg/kg | 0.12 µM | > 100 mg/kg | 
O/N=C(\CCCN1CCN(c2ncc(F)cn2)CC1)c1ccc(F)cc1 | 0.022 µM |  | > 100 mg/kg | 0.081 µM |  | 
